Consider one compound from ChEMBL document CHEMBL1765024, “Fluorescent cyclin-dependent kinase inhibitors block the proliferation of human breast cancer cells” (Bioorg Med Chem, 2011).

Series [1] has as its system MDA-MB-231. The series can be described thus: Antiproliferative activity against estrogen receptor-deficient human MDA-MB-231 cells after 48 hrs by WST-1 assay. It is filed as functional, cell-based. To be noted: MDA-MB-231, 48 h. In a few lines:
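Cells seeded at 3000/well in DMEM with 10% FBS and left 24 h. Compounds in DMSO were serially diluted in medium (1–100 µM) and added in triplicate. WST-1 was read 48 h after addition: 2–3 h incubation, absorbance at 450 nm with 630 nm reference. IC50 interpolated from log concentration versus fraction surviving; mean (SEM) of triplicate experiments.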

Series [2] concerns MCF7. The series can be described thus: Induction of apoptosis in human MCF7 cells assessed as viable cells at 10 uM after 24 hrs using annexinV-propidium iodide staining by flow cytometry (reference value: 70.32%). The following applies: MCF7, 24 h, read-out: Activity. Format: functional.
Series [3] concerns MCF7. The series can be described thus: Cell cycle arrest in human MCF7 cells assessed as accumulation at sub G1 phase at 5 to 10 uM after 24 hrs using propidium iodide staining by flow cytometry. It is filed as functional, cell-based. A digest of the protocol: (§1)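 Asynchronous cells were treated with 5 or 10 µM compound or DMSO for 24 h (also 16 and 40 h). They were trypsinized, washed in PBS and fixed/permeabilized in 70% ethanol. Staining was with RNase and propidium iodide for 30 min in the dark at room temperature, followed by flow cytometry. Phase percentages are given minus DMSO control; mean of triplicates.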
(Flow cytometry measures light scatter and fluorescence of single cells or particles in a stream.)

The species named for a further series is Homo sapiens. The series can be described thus: Binding affinity to human breast cancer tissue at 10 uM after 1 hr by two-photon confocal microscopic analysis. Format: functional. A digest of the protocol:
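Breast cancer tissue sections were dewaxed and rehydrated, then given epitope retrieval for 20 min at 100 °C. They were blocked with goat serum, exposed to 10 µM compound or dansyl ethylenediamine control for 1 h at room temperature, washed and mounted. Dansyl fluorescence was imaged.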

Series [4] relates to MCF7. The series can be described thus: Ratio of IC50 for human CL 10.3 cells expressing p-glycoprotein to IC50 for human MCF7 cells. It is filed as functional. In a few lines: (§2)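 MCF-7 and its P-glycoprotein-overexpressing MDR subline CL 10.3 were grown in DMEM with 10% heat-inactivated FBS. Compounds in DMSO were serially diluted in medium and given to cells for 72 h. Read-out was WST-1 reduction (450 nm, 630 nm reference). IC50 interpolated from log concentration versus fraction surviving; mean (SEM) of triplicates. Ratio is CL 10.3 IC50 over MCF-7 IC50.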

The test system of series [5] is MCF7. The series can be described thus: Cell cycle arrest in human MCF7 cells assessed as accumulation at G2/M phase at 5 to 10 uM after 24 hrs using propidium iodide staining by flow cytometry. Format: functional, cell-based. A digest of the protocol: as §1
Series [6] has as its target CDK9/cyclin T1 (Homo sapiens) (UniProt O60563+P50750). The series can be described thus: Inhibition of at human CDK9/cyclin T1 at 0.1 uM after 40 mins relative to control. It is filed as protein-complex assay. In a few lines: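 Radiometric screen at 100 nM compound against purified human CDK/cyclin (5–10 mU). Incubation 40 min at room temperature, stopped with phosphoric acid. Read by filtermat scintillation. Activity expressed as % of control, N = 2.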

Series [7] addresses Cyclin-dependent kinase 1/cyclin B1 (Homo sapiens) (UniProt P06493+P14635). To be noted: at 0.1 µM.
The test system of series [8] is MDA-MB-231. Kind of series: Induction of apoptosis in human MDA-MB-231 cells assessed as decrease in caspase 3 protein level at 10 uM after 48 hrs by Western blotting. It is filed as functional, cell-based. On the technique in general: In western blotting, separated proteins are transferred to a membrane and probed.
In series [9] the test system is MCF7. Kind of series: Drug uptake in human MCF7 cell cytoplasm at 10 uM after 3 to 24 hrs using propidium iodide staining by two-photon confocal microscopy. It is filed as ADME, cell-based. To be noted: mcf7, 10 µM.
The subject of series [10] is MDA-MB-231. Kind of series: Induction of apoptosis in human MDA-MB-231 cells assessed as reduction of cdc2 phosphorylation at Y15 regulatory site at 10 uM by Western blot analysis. Format: functional, cell-based. The following applies: TDE = time-dependent effect. In a few lines: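 MDA-MB-231 cells were treated with 10 µM compound for 1, 3, 6, 12 and 24 h and lysed. Equal protein was resolved by 10% SDS–PAGE and immunoblotted for phospho-cdc2 (T161, Y15), cdc2 and cyclin B, with actin as loading standard and ECL detection.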

Series [11] deals with MDA-MB-231. Kind of series: Cell cycle arrest in human MDA-MB-231 cells assessed as accumulation at G2/M phase treated at 5 uM for 24 hrs measured after drug washout following 48 hrs growth recovery using propidium iodide staining by flow cytometry. Format: functional, cell-based. A digest of the protocol: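 Exponentially growing cells exposed 24 h, then held a further 48 h in compound-free medium. Cells trypsinized, pelleted, PBS-washed, permeabilized in 70% ethanol, stained 30 min in the dark at room temperature with PI plus RNase, and analysed by flow cytometry. Phase percentages given after subtracting untreated control. Mean of triplicate experiments.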

Series [12] concerns MDA-MB-231. Kind of series: Cell cycle arrest in human MDA-MB-231 cells assessed as accumulation at sup G1 phase at 5 to 10 uM after 24 hrs using propidium iodide staining by flow cytometry. Format: functional, cell-based. A digest of the protocol: as §1
Series [13] has as its system MCF7. Kind of series: Induction of apoptosis in human MCF7 cells assessed as aberrant gross morphological changes at 10 uM after 48 hrs using propidium iodide staining by confocal microscopic analysis. Format: functional, cell-based.
Series [14] relates to MCF7. Kind of series: Drug uptake in human MCF7 cell cytoplasm at 10 uM after 1 hr using propidium iodide staining by two-photon confocal microscopy. It is filed as ADME, cell-based. To be noted: mcf7, 1 h. A digest of the protocol: (§3)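 Cells (5 × 10^5) were treated with 10 µM compound for 1 h, PBS-washed and fixed in 4% formaldehyde. Nuclei were stained with propidium iodide for 5 min before mounting. Imaging used two-photon confocal microscopy, 63× oil, excitation 720 nm, emission 480–520 nm, with DIC for morphology.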

The test system of series [15] is MDA-MB-231. Kind of series: Induction of apoptosis in human MDA-MB-231 cells assessed as induction of PARP cleavage at 10 uM after 48 hrs by Western blotting. Format: functional, cell-based. In a few lines: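 MDA-MB-231 cells were treated with vehicle or 10 µM compound for 48 h (and 72 h). Lysates were cleared and protein measured by BCA. Equal protein was run on 10% SDS–PAGE and transferred to PVDF, blocked in 5% milk overnight, and probed 2 h with anti-Bcl-2, Bax or PARP. HRP secondary was applied for 1 h, with ECL detection.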

The nature of series [16]: Antiproliferative activity against human CL 10.3 cells expressing p-glycoprotein after 72 hrs by WST-1 assay. It is filed as functional, cell-based. In a few lines:
as §2
In general terms: Tetrazolium dyes change colour on reduction, which living cells bring about.

Series [17] relates to MDA-MB-231. The series can be described thus: Induction of apoptosis in human MDA-MB-231 cells assessed as aberrant gross morphological changes at 10 uM after 48 hrs using propidium iodide staining by confocal microscopic analysis. It is filed as functional, cell-based.
The test system of series [18] is MCF7. Kind of series: Antiproliferative activity against human MCF7 cells expressing estrogen receptor after 72 hrs by WST-1 assay. It is filed as functional, cell-based. To be noted: MCF7, 72 h. In a few lines: as §2
For series [19], the system named is MDA-MB-231. Kind of series: Cell cycle arrest in human MDA-MB-231 cells assessed as accumulation at G2/M phase at 5 to 10 uM after 16 to 40 hrs using propidium iodide staining by flow cytometry. Format: functional, cell-based. A digest of the protocol: as §1
Series [20] concerns MDA-MB-231. The series can be described thus: Drug uptake in human MDA-MB-231 cell cytoplasm at 10 uM after 1 hr using propidium iodide staining by two-photon confocal microscopy. It is filed as ADME, cell-based. To be noted: mda-mb-231, 1 h. A digest of the protocol:
as §3

The target in series [21] is T1, Cyclin-dependent kinase 5/CDK5 activator 1 (Homo sapiens) (UniProt Q00535+Q15078). To be noted: at 0.1 µM.
In series [22] the test system is MDA-MB-231. Kind of series: Drug uptake in human MDA-MB-231 cell cytoplasm at 10 uM after 3 to 24 hrs using propidium iodide staining by two-photon confocal microscopy. It is filed as ADME, cell-based. To be noted: mda-mb-231, 10 µM.
Series [23] concerns the target T1, Cyclin-dependent kinase 5/CDK5 activator 1 (Homo sapiens). The following applies: at 0.1 µM. The source holds these as a separate data set.

In general, IC50 refers to the concentration at which inhibition is half-maximal. Read a low IC50 as higher potency. As a reminder, the inhibition is the drop in the measured response relative to a control, in per cent.

SMILES strings stand for the structures. The source made the active and inactive calls. The calls are words filed in the database; no cut-off is given here.

T1 sequence (Q00535 whole entry): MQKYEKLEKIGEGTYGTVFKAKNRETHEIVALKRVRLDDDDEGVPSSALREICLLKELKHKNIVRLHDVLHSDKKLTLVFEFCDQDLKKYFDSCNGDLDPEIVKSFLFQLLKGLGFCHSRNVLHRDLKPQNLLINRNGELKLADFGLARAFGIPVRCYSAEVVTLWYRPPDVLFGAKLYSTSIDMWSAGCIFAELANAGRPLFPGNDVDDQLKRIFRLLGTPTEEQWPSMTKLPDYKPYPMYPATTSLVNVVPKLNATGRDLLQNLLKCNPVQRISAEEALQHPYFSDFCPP
T1 sequence (Q15078 99-307 partner limits assumed): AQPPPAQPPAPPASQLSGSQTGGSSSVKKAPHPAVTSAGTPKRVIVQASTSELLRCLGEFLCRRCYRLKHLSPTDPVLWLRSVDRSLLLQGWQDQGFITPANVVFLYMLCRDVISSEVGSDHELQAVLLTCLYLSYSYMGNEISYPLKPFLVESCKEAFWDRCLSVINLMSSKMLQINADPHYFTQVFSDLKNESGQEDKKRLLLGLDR
Cyclin-dependent kinase 1/cyclin B1 (Homo sapiens), sequence (P06493 whole entry, looked up): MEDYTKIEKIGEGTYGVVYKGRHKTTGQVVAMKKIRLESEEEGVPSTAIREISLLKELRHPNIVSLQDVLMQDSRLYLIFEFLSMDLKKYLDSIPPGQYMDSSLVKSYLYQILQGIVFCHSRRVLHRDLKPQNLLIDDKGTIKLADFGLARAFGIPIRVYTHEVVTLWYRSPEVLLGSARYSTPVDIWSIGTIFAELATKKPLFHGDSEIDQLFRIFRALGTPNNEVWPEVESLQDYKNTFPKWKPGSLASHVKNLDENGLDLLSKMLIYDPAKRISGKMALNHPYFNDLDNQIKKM
Cyclin-dependent kinase 1/cyclin B1 (Homo sapiens), sequence (P14635 whole entry, looked up): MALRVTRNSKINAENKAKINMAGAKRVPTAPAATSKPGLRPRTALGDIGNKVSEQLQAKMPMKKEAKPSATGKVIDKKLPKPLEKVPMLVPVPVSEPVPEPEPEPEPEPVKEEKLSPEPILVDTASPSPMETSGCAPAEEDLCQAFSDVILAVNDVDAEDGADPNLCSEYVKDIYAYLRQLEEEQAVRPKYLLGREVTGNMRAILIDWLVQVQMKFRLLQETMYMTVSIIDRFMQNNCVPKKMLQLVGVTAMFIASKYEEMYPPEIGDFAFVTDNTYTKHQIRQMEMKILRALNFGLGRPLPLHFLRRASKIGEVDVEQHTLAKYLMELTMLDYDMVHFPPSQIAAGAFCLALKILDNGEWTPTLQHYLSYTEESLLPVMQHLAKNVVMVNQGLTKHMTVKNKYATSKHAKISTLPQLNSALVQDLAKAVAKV

As for `CC(C)[C@H](CO)Nc1nc(Nc2ccc(C(=O)NCCNS(=O)(=O)c3cccc4c(N(C)C)cccc34)c(Cl)c2)c2ncn(C(C)C)c2n1`, the results for the IC50 (with MDA-MB-231 [1]; in [16]; in the series on MCF7 [18]) were 4.06 µM, 44.1 µM and 4.5 µM, respectively. Moreover, the viability at 10 µM in the series on MCF7 [2] was determined as 48.9%. Further, the outcome in the series on MCF7 [3], in the series listed under Homo sapiens, in the series with MCF7 [5], in the series with MDA-MB-231 [8], with MDA-MB-231 [11] and in the series with MDA-MB-231 [12] was Active. For the same compound, the result with MCF7 [13], in the series on MDA-MB-231 [15], in the series on MDA-MB-231 [17] and in the series with MDA-MB-231 [19] was Active. In addition, the “Ratio IC50” value in the series on MCF7 [4] is 9.8. In addition, the inhibition in [6] was 67%; in series [7] it was 35%; in the series on MDA-MB-231 [10], “tde”; in [21] it was 75%; in series [23], 66%. The result in the series with MCF7 [9], in the series on MCF7 [14], in the series with MDA-MB-231 [20] and with MDA-MB-231 [22] was Active.
